Measurements collected from several papers.
Lines come from different studies, so protocols differ.
TPR: Trypanothione reductase (TPR, Trypanosoma cruzi, UniProt P28593)
BCHE: Cholinesterase (BCHE, Homo sapiens, UniProt P06276)

For `Nc1c2c(nc3ccccc13)CCCC2`, the IC50 was 3 µM (Ribosyldihydronicotinamide dehydrogenase [quinone] (NQO2, Homo sapiens, UniProt P16083); enzyme activity, inhibitor, absorbance).
`O=c1c2ccccc2[se]n1-c1ccccc1` has an IC50 of 1.36 µM (TPR; enzyme activity, inhibitor, absorbance).
For `Cc1cc(C)c2[nH]c(=O)c(CN(CCO)C(=S)Nc3ccc(O)cc3)cc2c1`, the EC50 was 4.5 µM (Beta-glucuronidase (uidA, Escherichia coli, UniProt P05804); enzyme activity, inhibitor).
With `OC[C@H]1O[C@H]([S-])[C@H](O)[C@@H](O)[C@@H]1O.[Au+]` the IC50 was 8 µM (Tyrosine-protein phosphatase non-receptor type 12 (PTPN12, Homo sapiens, UniProt Q05209); enzyme activity, inhibitor, fluorescence).
`Cn1cc(-c2cccc(N3CCc4c(sc5c4CC(C)(C)C5)C3=O)c2CO)cc(Nc2ccncn2)c1=O` gave a Ki of > 1110 nM (Tyrosine-protein kinase Fgr (FGR, Homo sapiens, UniProt P09769); enzyme activity, inhibitor, FRET).
With `CC(C)(O)[C@@H](Nc1nc(Cl)nc2c1ncn2[C@H]1[C@H](O)[C@H](O)[C@]2(CO)C[C@H]12)C1CC1` the Ki was 2730 nM (Muscarinic acetylcholine receptor M5 (CHRM5, Homo sapiens, UniProt P08912); ligand displacement, radioligand).
`CSCC[C@H](NC(=O)[C@H](CCC(N)=O)NC(=O)[C@H](C)NC(=O)[C@H](CO)NC(=O)[C@@H](N)CO)C(=O)N[C@@H](CC(N)=O)C(=O)N[C@@H](CC(C)C)C(=O)N[C@@H](CC(N)=O)C(=O)N[C@H](C(=O)N[C@@H](Cc1ccccc1)C(=O)N[C@@H](CC(C)C)C(=O)N[C@@H](CC(N)=O)C(=O)O)[C@@H](C)O` gave an IC50 of 266 µM (1-deoxy-D-xylulose 5-phosphate reductoisomerase (Escherichia coli K-12, UniProt P45568); enzyme activity, inhibitor, absorbance; with preincubation).
`CCCCc1cc2cc(-n3nc(C)c4c3CC(C)(C)CC4=O)cc(N[C@H]3CC[C@H](O)CC3)c2c(=O)[nH]1` gave an IC50 of 0.186 µM (Heat shock protein HSP 90-beta (HSP90AB1, Homo sapiens, UniProt P08238); ligand displacement, FP).
With `[O-]/[N+](=C\c1ccc2cccc(O)c2n1)Cc1ccccc1` the Ki was 4.3 nM (BCHE; enzyme activity, inhibitor; pH 7).
With `C=CCn1c2cc(OC(=O)CCCCN3CCN(Cc4ccccc4C(F)(F)F)CC3)ccc2c2ccnc(C)c21` the IC50 was 0.357 µM (BCHE; enzyme activity, inhibitor, Ellman).
`CC(C)C[C@H](NC(=O)[C@H](Cc1ccccc1)NC(=O)c1cnccn1)B(O)O` has an IC50 of 2 µM (Plasma kallikrein (KLKB1, Homo sapiens, UniProt P03952); enzyme activity, inhibitor).
For `CSCC[C@H](NC(=O)[C@H](CC(C)C)NC(=O)[C@H](Cc1cnc[nH]1)NC(=O)CNC(=O)[C@@H](NC(=O)[C@H](C)NC(=O)[C@H](Cc1c[nH]c2ccccc12)NC(=O)[C@H](CCC(N)=O)NC(=O)[C@H](CC(N)=O)NC(=O)CNC(=O)[C@H](CC(C)C)NC(=O)[C@H](CCCN=C(N)N)NC(=O)[C@H](CCC(N)=O)NC(=O)[C@@H]1CCC(=O)N1)C(C)C)C(N)=O`, the EC50 was > 10 µM (Bombesin receptor subtype-3 (Brs3, Mus musculus, UniProt O54798); calcium signal, agonist, fluorescence).
With `C/C=C1\NC(=O)[C@@H](NC(=O)[C@@H](NC(=O)C/C(=C/Cl)CC)C(C)C)[C@@H](C)OC(=O)[C@H](C(C)C)NC(=O)[C@H](Cc2ccc(O)cc2)N(C)C(=O)[C@H](Cc2ccccc2)N2C(=O)[C@H](CC[C@H]2O)NC1=O` the IC50 was > 5 µM (Proteinase K (PROK, Engyodontium album, UniProt P06873); enzyme activity, inhibitor, fluorescence).
`Cc1cc(O)cc(C)c1C[C@H](N)C(=O)N[C@H](C)C(=O)N[C@@H](Cc1ccccc1)C(=O)N[C@@H](CCCN)C(N)=O` gave a Ki of 0.033 nM (Mu-type opioid receptor (OPRM1, Cavia porcellus, UniProt P97266); ligand displacement, radioligand; cell membranes).
`c1ccc(CCCN2CCN(CCOC(c3ccccc3)c3ccccc3)CC2)cc1` has an IC50 of 10.9 µM (TPR; enzyme activity, inhibitor, absorbance).
